From ChEMBL document CHEMBL1147130, “Dihydropyridopyrazinones and dihydropteridinones as corticotropin-releasing factor-1 receptor antagonists: structure-activity relationships and computational modeling” (J Med Chem, 2007)

Target: T1, Corticotropin-releasing factor receptor 1 (Rattus norvegicus, UniProt P35353)
T1 sequence (P35353 whole entry): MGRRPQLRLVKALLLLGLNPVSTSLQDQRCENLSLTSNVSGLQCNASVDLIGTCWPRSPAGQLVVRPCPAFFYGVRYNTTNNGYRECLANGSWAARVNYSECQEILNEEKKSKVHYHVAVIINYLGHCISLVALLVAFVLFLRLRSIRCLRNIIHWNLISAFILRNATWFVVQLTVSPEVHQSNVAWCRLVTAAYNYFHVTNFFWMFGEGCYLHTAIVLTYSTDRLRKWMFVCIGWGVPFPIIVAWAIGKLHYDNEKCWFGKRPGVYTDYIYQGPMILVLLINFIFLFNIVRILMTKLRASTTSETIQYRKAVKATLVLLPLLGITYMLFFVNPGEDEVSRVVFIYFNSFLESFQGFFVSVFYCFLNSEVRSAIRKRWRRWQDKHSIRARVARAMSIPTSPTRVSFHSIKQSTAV
Test: Displacement of [125I]Tyr-o-CRF from CRF1 receptor in rat frontal cortex homogenates
Format: tissue-based
Method in brief: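 Bound ligand collected by filtration on PEI-treated glass fiber filters and gamma counted. Nonspecific binding defined with 1 µM DMP696.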

Structure (SMILES)	IC50
CCCCN(CC)c1nc(C)nc2c1NCCN2c1ccc(C(C)=O)cc1C	172 nM
CCCN(CCOC)c1cc(C)nc2c1NC(=O)CN2c1cc(OC)c(OC)cc1C	43 nM
CCCCN(CC)c1nc(C)nc2c1NC(=O)CN2c1ccc(OC)nc1OC	60 nM
CCCCN(CC)c1nc(C)nc2c1NC(=O)CN2c1ccc(C(C)=O)cc1C	713 nM
CCCCN(CC)c1cc(C)nc2c1NCCN2c1ccc(OC)cc1C	4.2 nM
CCCCN(CC)c1nc(C)nc2c1NC(=O)CN2c1ccc(OC)cc1C	95 nM
CCCN(CCOC)c1nc(C)nc2c1NCCN2c1cc(OC)c(OC)cc1C	210 nM
CCCCN(CC)c1nc(C)nc2c1NCCN2c1ccc(C#N)cc1C	102 nM
CCCCN(CC)c1nc(C)nc2c1NCCN2c1ccc(OC)nc1OC	9.9 nM
CCCCN(CC)c1cc(C)nc2c1NCCN2c1ccc(C(C)=O)cc1C	8.2 nM
CCCCN(CC)c1cc(C)nc2c1NC(=O)CN2c1ccc(C#N)cc1C	3.3 nM
CCCCN(CC)c1cc(C)nc2c1NCCN2c1ccc(C#N)cc1C	3.5 nM
CCCCN(CC)c1nc(C)nc2c1NCCN2c1ccc(OC)cc1C	11.7 nM
CCCCN(CC)c1nc(C)nc2c1NC(=O)CN2c1ccc(C#N)cc1C	573 nM
CCCCN(CC)c1cc(C)nc2c1NC(=O)CN2c1ccc(C(C)=O)cc1C	5.8 nM
CCCN(CCOC)c1cc(C)nc2c1NCCN2c1cc(OC)c(OC)cc1C	87 nM
CCCCN(CC)c1cc(C)nc2c1NCCN2c1ccc(OC)nc1OC	2.2 nM
